Assay results as given in ChEMBL document CHEMBL1649269, “In vitro activities of three new dihydrofolate reductase inhibitors against clinical isolates of gram-positive bacteria” (2009).
In brackets after ≈: the same amount, converted by molar mass.

How the values were obtained:
Staphylococcus aureus [1] = test: Antimicrobial activity against Heterovancomycin-resistant Staphylococcus aureus by agar dilution method; type: functional
Summary of the method: (§1)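 Clinical S. aureus isolates classed as hVISA or VISA by population analysis profiling. MICs by CLSI agar dilution, with S. aureus ATCC 29213 as control strain.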

Streptococcus mitis [2] = test: Antimicrobial activity against Streptococcus mitis assessed as susceptible isolates by agar dilution method; type: functional; settings: in the assay text read “broth dilution method” for “agar dilution method”
Summary of the method: (§2)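 Clinical isolates of beta-hemolytic streptococci, S. mitis and S. pneumoniae were tested by CLSI methodology, with Mueller-Hinton medium supplemented with 5% lysed horse blood. S. aureus ATCC 29213 and S. pneumoniae ATCC 49619 served as control strains. The percentage of susceptible isolates was derived from CLSI breakpoints.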

Listeria monocytogenes [3] = test: Antimicrobial activity against Listeria monocytogenes by agar dilution method; type: functional
Summary of the method: (§3)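 CLSI agar dilution MIC testing of clinical isolates of staphylococci and Listeria. S. aureus ATCC 29213 and S. pneumoniae ATCC 49619 served as control strains. The percentage of susceptible isolates was calculated from CLSI breakpoints.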

Corynebacterium sp. [4] = test: Antimicrobial activity against Corynebacterium spp. by agar dilution method; type: functional
Staphylococcus [5] = test: Antimicrobial activity against Coagulase-negative Staphylococcus assessed as susceptible isolates by agar dilution method; type: functional; summary of the method: as §3
Streptococcus pneumoniae [6] = test: Antimicrobial activity against Streptococcus pneumoniae by agar dilution method; type: functional; summary of the method: as §2
[7] = Antimicrobial activity against Group C Streptococcus assessed as susceptible isolates by agar dilution method; type: functional, Streptococcus sp. 'group C'; summary of the method: as §2
[8] = Antimicrobial activity against Group G Streptococcus by agar dilution method; type: functional; settings: Streptococcus sp. 'group G'; summary of the method: as §2
[9] = system: Streptococcus sp. 'group B'; test: Antimicrobial activity against Group B Streptococcus assessed as susceptible isolates by agar dilution method; type: functional; summary of the method: as §2
[10] = system: Streptococcus sp. 'group B'; test: Antimicrobial activity against Group B Streptococcus by agar dilution method; type: functional; summary of the method: as §2
Staphylococcus [11] = test: Antimicrobial activity against Coagulase-negative Staphylococcus by agar dilution method; type: functional; summary of the method: as §3
Streptococcus mitis [12] = test: Antimicrobial activity against Streptococcus mitis by broth dilution method
Staphylococcus aureus [13] = test: Antimicrobial activity against methicillin-resistant Staphylococcus aureus by agar dilution method; type: functional
Summary of the method: (§4)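 MICs against clinical MRSA or MSSA isolates by CLSI agar dilution, with S. aureus ATCC 29213 as control strain. Percentage of susceptible isolates was calculated from the MICs using CLSI breakpoints.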

Staphylococcus aureus [14] = test: Antimicrobial activity against methicillin-sensitive Staphylococcus aureus by agar dilution method; type: functional; summary of the method: as §4
[15] = Antimicrobial activity against Group C Streptococcus by agar dilution method; type: functional; settings: Streptococcus sp. 'group C'; summary of the method: as §2
Listeria monocytogenes [16] = test: Antimicrobial activity against Listeria monocytogenes assessed as susceptible isolates by agar dilution method; type: functional; summary of the method: as §3
[17] = system: Streptococcus sp. 'group A'; test: Antimicrobial activity against Group A Streptococcus by agar dilution method; type: functional; summary of the method: as §2
Staphylococcus aureus [18] = test: Antimicrobial activity against methicillin-sensitive Staphylococcus aureus assessed as susceptible isolates by agar dilution method; type: functional; summary of the method: as §4
Streptococcus pneumoniae [19] = test: Antimicrobial activity against Streptococcus pneumoniae assessed as susceptible isolates by agar dilution method; type: functional; summary of the method: as §2
[20] = Antimicrobial activity against Group G Streptococcus assessed as susceptible isolates by agar dilution method; type: functional, Streptococcus sp. 'group G'; summary of the method: as §2
Corynebacterium sp. [21] = test: Antimicrobial activity against Corynebacterium spp. assessed as susceptible isolates by agar dilution method; type: functional
Staphylococcus aureus [22] = test: Antimicrobial activity against vancomycin-resistant Staphylococcus aureus by agar dilution method; type: functional; summary of the method: as §1
[23] = system: Streptococcus sp. 'group A'; test: Antimicrobial activity against Group A Streptococcus assessed as susceptible isolates by agar dilution method; type: functional; summary of the method: as §2
Staphylococcus aureus [24] = test: Antimicrobial activity against vancomycin-resistant Staphylococcus aureus assessed as susceptible isolates by agar dilution method; type: functional
Staphylococcus aureus [25] = test: Antimicrobial activity against Heterovancomycin-resistant Staphylococcus aureus assessed as susceptible isolates by agar dilution method; type: functional

| SMILES | MIC50 (Staphylococcus aureus [1]) [mg/L] | MIC90 (Staphylococcus aureus [1]) [mg/L] | MIC50 (Listeria monocytogenes [3]) [mg/L] | MIC90 (Listeria monocytogenes [3]) [mg/L] | MIC50 (Corynebacterium sp. [4]) [mg/L] | MIC90 (Corynebacterium sp. [4]) [mg/L] | Activity (Staphylococcus [5]) [%] | MIC50 (Streptococcus pneumoniae [6]) [mg/L] | MIC90 (Streptococcus pneumoniae [6]) [mg/L] | Activity [7] [%] | MIC50 [8] [mg/L] | MIC90 [8] [mg/L] | Activity [9] [%] | MIC50 [10] [mg/L] | MIC90 [10] [mg/L] | MIC50 (Staphylococcus [11]) [mg/L] | MIC90 (Staphylococcus [11]) [mg/L] | MIC50 (Streptococcus mitis [12]) [mg/L] | MIC50 (Staphylococcus aureus [13]) [mg/L] | MIC90 (Staphylococcus aureus [13]) [mg/L] | further results |
| --- | --- | --- | --- | --- | --- | --- | --- | --- | --- | --- | --- | --- | --- | --- | --- | --- | --- | --- | --- | --- | --- |
| COc1ncc(C2c3ccccc3C=NN2C(=O)/C=C/c2cc(Cc3cnc(N)nc3N)cc(OC)c2OC)cn1 (configuration not stated) | 0.03 (≈ 0.0543 µM) | 0.06 (≈ 0.109 µM) | 0.015 (≈ 0.0271 µM) | 0.015 (≈ 0.0271 µM) | 0.06 (≈ 0.109 µM) | 4 (≈ 7.24 µM) | 86 | 0.06 (≈ 0.109 µM) | 0.12 (≈ 0.217 µM) | 100 | 0.03 (≈ 0.0543 µM) | 0.06 (≈ 0.109 µM) | 100 | 0.03 (≈ 0.0543 µM) | 0.06 (≈ 0.109 µM) | 0.06 (≈ 0.109 µM) | 8 (≈ 14.5 µM) | < 0.008 | 0.015 (≈ 0.0271 µM) | 0.06 (≈ 0.109 µM) | Activity (Streptococcus mitis [2]): 100%; MIC (Listeria monocytogenes [3]): 0.015 mg/L (≈ 0.0271 µM); MIC (Streptococcus mitis [12]): < 0.008 mg/L; MIC (Staphylococcus aureus [13]): 0.015 mg/L (≈ 0.0271 µM); MIC50 (Staphylococcus aureus [14]): 0.03 mg/L (≈ 0.0543 µM); MIC90 (Staphylococcus aureus [14]): 0.03 mg/L (≈ 0.0543 µM); MIC50 [15]: 0.015 mg/L (≈ 0.0271 µM); MIC90 [15]: 0.06 mg/L (≈ 0.109 µM); Activity (Listeria monocytogenes [16]): 100%; MIC50 [17]: 0.06 mg/L (≈ 0.109 µM); MIC90 [17]: 0.06 mg/L (≈ 0.109 µM); Activity (Staphylococcus aureus [18]): 100%; Activity (Streptococcus pneumoniae [19]): 100%; Activity [20]: 100%; Activity (Corynebacterium sp. [21]): 83%; MIC50 (Staphylococcus aureus [22]): 0.03 mg/L (≈ 0.0543 µM); MIC90 (Staphylococcus aureus [22]): 0.25 mg/L (≈ 0.452 µM); Activity [23]: 100% |
| CCCCCCCCCC(=O)N[C@@H](Cc1c[nH]c2ccccc12)C(=O)N[C@H](CC(N)=O)C(=O)N[C@@H](CC(=O)O)C(=O)N[C@@H]1C(=O)NCC(=O)N[C@@H](CCCN)C(=O)N[C@@H](CC(=O)O)C(=O)N[C@H](C)C(=O)N[C@@H](CC(=O)O)C(=O)NCC(=O)N[C@H](CO)C(=O)N[C@@H]([C@H](C)CC(=O)O)C(=O)N[C@@H](CC(=O)c2ccccc2N)C(=O)O[C@@H]1C | 0.5 (≈ 0.309 µM) | 0.5 (≈ 0.309 µM) | 1 (≈ 0.617 µM) | 2 (≈ 1.23 µM) | 0.06 (≈ 0.037 µM) | 0.12 (≈ 0.074 µM) | 100 | 0.06 (≈ 0.037 µM) | 0.12 (≈ 0.074 µM) | 100 | 0.015 (≈ 0.00926 µM) | 0.03 (≈ 0.0185 µM) | 100 | 0.015 (≈ 0.00926 µM) | 0.06 (≈ 0.037 µM) | 0.25 (≈ 0.154 µM) | 0.5 (≈ 0.309 µM) | 0.25 (≈ 0.154 µM) | 0.12 (≈ 0.074 µM) | 0.25 (≈ 0.154 µM) | MIC [8]: 0.015 mg/L (≈ 0.00926 µM); MIC [10]: 0.015 mg/L (≈ 0.00926 µM); MIC (Streptococcus mitis [12]): 0.006 mg/L (≈ 0.0037 µM); MIC (Staphylococcus aureus [13]): 0.12 mg/L (≈ 0.074 µM); MIC50 (Staphylococcus aureus [14]): 0.25 mg/L (≈ 0.154 µM); MIC90 (Staphylococcus aureus [14]): 0.25 mg/L (≈ 0.154 µM); MIC50 [15]: 0.03 mg/L (≈ 0.0185 µM); MIC90 [15]: 0.12 mg/L (≈ 0.074 µM); Activity (Staphylococcus aureus [24]): 71%; Activity (Staphylococcus aureus [25]): 96%; MIC [17]: 0.015 mg/L (≈ 0.00926 µM); MIC50 [17]: 0.015 mg/L (≈ 0.00926 µM); MIC90 [17]: 0.03 mg/L (≈ 0.0185 µM); Activity (Staphylococcus aureus [18]): 100%; Activity [20]: 100%; MIC50 (Staphylococcus aureus [22]): 1 mg/L (≈ 0.617 µM); MIC90 (Staphylococcus aureus [22]): 2 mg/L (≈ 1.23 µM); Activity [23]: 100% |
| CC(=O)NC[C@H]1CN(c2ccc(N3CCOCC3)c(F)c2)C(=O)O1 [LINEZOLID] | 1 (≈ 2.96 µM) | 2 (≈ 5.93 µM) | 2 (≈ 5.93 µM) | 2 (≈ 5.93 µM) | 0.06 (≈ 0.178 µM) | 0.12 (≈ 0.356 µM) | 100 | 1 (≈ 2.96 µM) | 2 (≈ 5.93 µM) | 100 | 2 (≈ 5.93 µM) | 2 (≈ 5.93 µM) | 100 | 1 (≈ 2.96 µM) | 2 (≈ 5.93 µM) | 1 (≈ 2.96 µM) | 2 (≈ 5.93 µM) | 1 (≈ 2.96 µM) | 2 (≈ 5.93 µM) | 2 (≈ 5.93 µM) | MIC (Staphylococcus aureus [1]): 1 mg/L (≈ 2.96 µM); MIC (Listeria monocytogenes [3]): 2 mg/L (≈ 5.93 µM); MIC [10]: 1 mg/L (≈ 2.96 µM); MIC50 (Staphylococcus aureus [14]): 2 mg/L (≈ 5.93 µM); MIC90 (Staphylococcus aureus [14]): 2 mg/L (≈ 5.93 µM); MIC [15]: 1 mg/L (≈ 2.96 µM); MIC50 [15]: 1 mg/L (≈ 2.96 µM); MIC90 [15]: 2 mg/L (≈ 5.93 µM); MIC50 [17]: 1 mg/L (≈ 2.96 µM); MIC90 [17]: 1 mg/L (≈ 2.96 µM); Activity (Staphylococcus aureus [18]): 100%; Activity (Streptococcus pneumoniae [19]): 100%; Activity [20]: 100%; MIC50 (Staphylococcus aureus [22]): 1 mg/L (≈ 2.96 µM); MIC90 (Staphylococcus aureus [22]): 2 mg/L (≈ 5.93 µM); Activity [23]: 100% |
